Results from ChEMBL document CHEMBL2390866, “Novel pyrimidoazepine analogs as serotonin 5-HT(2A) and 5-HT(2C) receptor ligands for the treatment of obesity” (Eur J Med Chem, 2013).
Active and inactive are the calls of the source. No cut-off for these calls is given here.

Legend:
[1] = species: Homo sapiens; test: Selectivity ratio of IC50 for human recombinant 5HT-2B receptor to IC50 for human recombinant 5HT-2A receptor
[2] = tested on: Mus musculus; test: Antiobesity activity in B6.V/J ob/ob mouse assessed as change in thymus weight at 25 mg/kg, po bid measured after 14 days (reference value: 0.029 +/- 0.006 g); format: functional
[3] = tested on: Mus musculus; test: Antiobesity activity in B6.V/J ob/ob mouse assessed as change in thymus weight at 50 mg/kg, po bid measured after 14 days (reference value: 0.029 +/- 0.006 g); format: functional
[4] = AUC (0 to infinity) in Sprague-Dawley rat at 10 mg/kg, po; format: ADME, organism-based; parameters: time infinity, dose 10 mg/kg, route oral; conditions: plasma
[5] = tested on: Mus musculus; test: Antiobesity activity in B6.V/J ob/ob mouse assessed as inhibition of food intake at 12.5 mg/kg, ip measured up to 6 hrs relative to vehicle-treated control; format: functional; conditions: route intraperitoneal
In short: (§1)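 Male mice were acclimated 1 week at 23 ± 3 °C and 50 ± 20% humidity, then fasted 24 h. They were dosed once intraperitoneally with vehicle or compound: 50 mg/kg in C57BL/6, or 12.5, 25 or 50 mg/kg in B6.V-Lep^ob/J. Food intake was measured at 2, 6 and 12 h versus vehicle control.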

[6] = Plasma concentration in Sprague-Dawley rat at 10 mg/kg, iv measured at 2 hrs; format: ADME, organism-based; parameters: dose 10 mg/kg, route intravenous
In short: (§2)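 Rats fasted 12 h, then dosed orally by gavage or by bolus tail-vein injection at 2 ml/kg. Compound given as a 5 mg/ml solution in N-methyl-2-pyrrolidone/Tween 80/water (1:2:7). Samples taken at various times (n = 5) and stored at −70 °C. Plasma deproteinized with acetonitrile containing carbamazepine internal standard, then quantified by LC-MS/MS.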

[7] = Drug excretion in Sprague-Dawley rat at 10 mg/kg, iv; format: ADME, organism-based; parameters: dose 10 mg/kg, route intravenous; conditions: in vivo, read-out: Ae; in short: as §2
[8] = tested on: Mus musculus; test: Antiobesity activity in B6.V/J ob/ob mouse assessed as change in liver weight at 50 mg/kg, po bid measured after 14 days (reference value: 3.396 +/- 0.162 g); format: functional
[9] = AUClast in Sprague-Dawley rat at 10 mg/kg, po; format: ADME, organism-based; parameters: time 0 - last, dose 10 mg/kg, route oral; conditions: plasma
[10] = tested on: Mus musculus; test: Antiobesity activity in B6.V/J ob/ob mouse assessed as reduction of body weight gain at 50 mg/kg, po bid measured after 14 days; format: functional, organism-based; parameters: dose 50 mg/kg
[11] = biological target: D(3) dopamine receptor (Homo sapiens, UniProt P35462); test: Displacement of [3H]-methylspiperone from dopamine D3 receptor (unknown origin) after 30 mins
In short: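 Receptor membranes incubated at 27 °C, 60 min for D2L and 30 min for D3, with [3H]methylspiperone (0.2 nM for D2L, 0.25 nM for D3) and test compound at a range of concentrations. Buffer was 50 mM Tris-HCl pH 7.4, 10 mM MgCl2, 1 mM EDTA, 120 mM NaCl. Nonspecific binding defined with haloperidol (D2) or GR103691 (D3). IC50 obtained by nonlinear regression.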

[12] = tested on: Mus musculus; test: Antiobesity activity in B6.V/J ob/ob mouse assessed as inhibition of food intake at 25 mg/kg, ip measured up to 6 hrs relative to vehicle-treated control; format: functional; conditions: route intraperitoneal; in short: as §1
[13] = tested on: Mus musculus; test: Antiobesity activity in B6.V/J ob/ob mouse assessed as inhibition of body weight gain at 25 mg/kg, po bid measured after 14 days relative to vehicle-treated control; format: functional; conditions: 336 h
[14] = tested on: Mus musculus; test: Antiobesity activity in B6.V/J ob/ob mouse assessed as inhibition of body weight gain at 12.5 mg/kg, ip measured after 12 hrs relative to vehicle-treated control; format: functional; conditions: route intraperitoneal
[15] = biological target: 5-hydroxytryptamine receptor 2A (Homo sapiens, UniProt P28223); test: Displacement of [3H]-ketanserin from human recombinant 5HT-2A receptor expressed in CHOK1 cell membranes after 60 mins; parameters: species or system CHO-K1
In short: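 Buffer was 50 mM Tris-HCl pH 7.4 with 5 mM CaCl2 and 0.1% ascorbic acid. Test compound added at a range of concentrations.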

[16] = tested on: Mus musculus; test: Toxicity in B6.V/J ob/ob mouse assessed as mortality at 50 mg/kg, po bid measured after 14 days; format: organism-based; parameters: dose 50 mg/kg, route oral; conditions: in vivo, 336 h
[17] = tested on: Mus musculus; test: Antiobesity activity in B6.V/J ob/ob mouse assessed as change in gonadal adipose tissue weight at 5 mg/kg, po bid measured after 14 days (reference value: 3.599 +/- 0.155 g); format: functional
[18] = Drug uptake in Sprague-Dawley rat brain at 10 mg/kg, po measured at 2 hrs; format: ADME, organism-based; parameters: dose 10 mg/kg, route oral; conditions: read-out: Drug uptake; in short: as §2
[19] = tested on: Mus musculus; test: Antiobesity activity in B6.V/J ob/ob mouse assessed as change in brain weight at 5 mg/kg, po bid measured after 14 days (reference value: 0.340 +/- 0.017 g); format: functional
[20] = species: Homo sapiens; test: Selectivity ratio of IC50 for human recombinant 5HT-2B receptor to IC50 for human recombinant 5HT-2C receptor
[21] = tested on: Mus musculus; test: Antiobesity activity in B6.V/J ob/ob mouse assessed as change in gonadal adipose tissue weight at 50 mg/kg, po bid measured after 14 days (reference value: 3.599 +/- 0.155 g); format: functional
[22] = tested on: Mus musculus; test: Antiobesity activity in B6.V/J ob/ob mouse assessed as change in heart weight at 25 mg/kg, po bid measured after 14 days (reference value: 0.150 +/- 0.003 g); format: functional
[23] = Terminal half life in Sprague-Dawley rat at 10 mg/kg, po; format: ADME, organism-based; parameters: dose 10 mg/kg, route oral; conditions: in vivo, read-out: beta t1/2; in short: as §2
[24] = tested on: Mus musculus; test: Antiobesity activity in B6.V/J ob/ob mouse assessed as change in heart weight at 50 mg/kg, po bid measured after 14 days (reference value: 0.150 +/- 0.003 g); format: functional
[25] = Tmax in Sprague-Dawley rat at 10 mg/kg, po; format: ADME, organism-based; parameters: dose 10 mg/kg, route oral; conditions: in vivo; in short: as §2
[26] = tested on: Mus musculus; test: Antiobesity activity in B6.V/J ob/ob mouse assessed as inhibition of food intake at 12.5 mg/kg, ip measured up to 12 hrs relative to vehicle-treated control; format: functional; conditions: route intraperitoneal; in short: as §1
[27] = biological target: 5-hydroxytryptamine receptor 2B (Homo sapiens, UniProt P41595); test: Displacement of […] from human recombinant 5HT-2B receptor
[28] = Drug uptake in Sprague-Dawley rat brain at 10 mg/kg, iv measured at 2 hrs; format: ADME, organism-based; parameters: dose 10 mg/kg, route intravenous; conditions: read-out: Drug uptake; in short: as §2
[29] = tested on: Mus musculus; test: Antiobesity activity in B6.V/J ob/ob mouse assessed as change in brain weight at 25 mg/kg, po bid measured after 14 days (reference value: 0.340 +/- 0.017 g); format: functional
[30] = tested on: Mus musculus; test: Antiobesity activity in B6.V/J ob/ob mouse assessed as change in spleen weight at 50 mg/kg, po bid measured after 14 days (reference value: 0.097 +/- 0.052 g); format: functional
[31] = tested on: Mus musculus; test: Antiobesity activity in B6.V/J ob/ob mouse assessed as change in thymus weight at 5 mg/kg, po bid measured after 14 days (reference value: 0.029 +/- 0.006 g); format: functional
[32] = tested on: Mus musculus; test: Antiobesity activity in C57BL/6 mouse assessed as inhibition of food intake at 50 mg/kg, ip measured after 2 to 12 hrs relative to vehicle-treated control; format: functional; conditions: C57BL/6, ip, route intraperitoneal; in short: as §1

Chain of 5-hydroxytryptamine receptor 2A (P28223 whole entry): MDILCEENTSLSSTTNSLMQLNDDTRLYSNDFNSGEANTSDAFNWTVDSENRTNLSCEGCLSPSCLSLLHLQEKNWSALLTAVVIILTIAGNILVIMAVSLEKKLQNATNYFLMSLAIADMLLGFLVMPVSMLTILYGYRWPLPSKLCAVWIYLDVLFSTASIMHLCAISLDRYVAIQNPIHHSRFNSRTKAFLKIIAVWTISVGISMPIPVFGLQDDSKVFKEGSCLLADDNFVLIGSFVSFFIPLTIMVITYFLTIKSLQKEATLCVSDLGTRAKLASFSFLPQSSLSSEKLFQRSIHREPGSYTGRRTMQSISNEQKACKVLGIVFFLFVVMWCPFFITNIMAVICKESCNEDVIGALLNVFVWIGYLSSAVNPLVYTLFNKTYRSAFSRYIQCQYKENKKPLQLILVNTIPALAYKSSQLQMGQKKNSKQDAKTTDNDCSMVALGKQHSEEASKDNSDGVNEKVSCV
Chain of D(3) dopamine receptor (P35462 whole entry): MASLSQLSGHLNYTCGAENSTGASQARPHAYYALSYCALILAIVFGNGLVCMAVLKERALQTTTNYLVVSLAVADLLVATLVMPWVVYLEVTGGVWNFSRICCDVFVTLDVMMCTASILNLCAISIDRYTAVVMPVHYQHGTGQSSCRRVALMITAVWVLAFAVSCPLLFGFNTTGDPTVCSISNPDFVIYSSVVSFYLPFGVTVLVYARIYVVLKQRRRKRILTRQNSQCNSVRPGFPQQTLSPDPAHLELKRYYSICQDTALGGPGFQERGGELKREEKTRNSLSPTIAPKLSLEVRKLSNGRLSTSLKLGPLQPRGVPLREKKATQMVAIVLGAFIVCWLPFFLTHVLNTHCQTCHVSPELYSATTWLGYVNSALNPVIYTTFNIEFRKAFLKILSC
Chain of 5-hydroxytryptamine receptor 2B (P41595 whole entry): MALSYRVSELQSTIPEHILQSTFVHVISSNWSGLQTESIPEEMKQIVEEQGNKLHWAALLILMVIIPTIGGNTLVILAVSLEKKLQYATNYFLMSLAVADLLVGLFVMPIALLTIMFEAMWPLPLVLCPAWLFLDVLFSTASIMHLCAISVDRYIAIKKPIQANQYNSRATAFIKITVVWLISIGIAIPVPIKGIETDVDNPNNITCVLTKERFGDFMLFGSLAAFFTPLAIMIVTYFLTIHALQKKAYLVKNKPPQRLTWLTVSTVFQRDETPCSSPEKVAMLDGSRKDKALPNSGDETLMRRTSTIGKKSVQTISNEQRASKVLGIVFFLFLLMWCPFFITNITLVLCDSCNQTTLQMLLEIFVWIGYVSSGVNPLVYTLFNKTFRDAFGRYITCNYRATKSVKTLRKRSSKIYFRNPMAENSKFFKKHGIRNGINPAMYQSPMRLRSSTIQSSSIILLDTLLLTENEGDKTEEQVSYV

Cl.Clc1cccc(Nc2nc(Cc3ccccc3)nc3c2CCNCC3)c1
Ratio IC50 [1]: 4.2 | Activity [2]: 0.034 g | Activity [3]: 0.04 g | AUC(0-inf) [4]: 1050 ng·h/mL | inhibition in vivo at 12.5 mg/kg [5]: 71% | concentration at 2 h [6]: 190 ng/mL | dose excreted [7]: 0.03% | Activity [8]: 3.87 g | AUC(0-t) [9]: 375 ng·h/mL | Activity [10]: Active | IC50 [11]: 807 nM | inhibition in vivo at 25 mg/kg [12]: 90.2% | inhibition in vivo at 25 mg/kg [13]: 32.7% | inhibition in vivo at 12.5 mg/kg [14]: 24.9% | IC50 [15]: 3 nM | Activity [16]: Toxic | Activity [17]: 3.776 g | concentration at 2 h [18]: 29.2 ng/mL | Activity [19]: 0.344 g | Ratio IC50 [20]: 8.1 | Activity [21]: 3.475 g | Activity [22]: 0.143 g | half-life [23]: 12.7 h | Activity [24]: 0.17 g | Tmax [25]: 3.5 h | inhibition in vivo at 12.5 mg/kg [26]: 47.8% | IC50 [27]: 32 nM | concentration at 2 h [28]: 1480 ng/mL | Activity [29]: 0.369 g | Activity [30]: 0.075 g | Activity [31]: 0.033 g | inhibition in vivo at 50 mg/kg [32]: 76.6%
